In ChEMBL document CHEMBL5058577, “EUbOPEN Chemogenomics Library 2 (Multiplex)” (2022):

Test system: U2OS
Assay: Multiplex assay against U2OS
Type: toxicity, cell-based
Settings: human
How it was run: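 On a CQ1 microscope at 37°C and 5% CO2, live cells were imaged after compound addition. They had been stained at seeding with Hoechst33342, BioTracker Green Microtubule Cytoskeleton Dye, MitoTracker Red and Annexin V Alexa Fluor 680. CellPathfinder machine-learning gating assigned cells to Hoechst high-intensity objects or normal cells, normal cells to healthy, pyknosed or fragmented nuclei, and pyknosed cells to mitotic or apoptotic. Tubulin, mitochondrial-mass and membrane-permeability phenotypes are per cents of healthy-nucleus cells.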

[1] = 12 h, 1 µM, compound concentration 1 uM, replicate 1
[2] = 12 h, 1 µM, compound concentration 1 uM, replicate 2
[3] = 12 h, 10 µM, compound concentration 10 uM, replicate 1
[4] = 12 h, 10 µM, compound concentration 10 uM, replicate 2
[5] = 24 h, 1 µM, compound concentration 1 uM, replicate 1
[6] = 24 h, 1 µM, compound concentration 1 uM, replicate 2
[7] = 24 h, 10 µM, compound concentration 10 uM, replicate 1
[8] = 24 h, 10 µM, compound concentration 10 uM, replicate 2
[9] = 48 h, 1 µM, compound concentration 1 uM, replicate 1
[10] = 48 h, 1 µM, compound concentration 1 uM, replicate 2
[11] = 48 h, 10 µM, compound concentration 10 uM, replicate 1
[12] = 48 h, 10 µM, compound concentration 10 uM, replicate 2

CN(C)C(=O)Cn1cc(-c2ccc(-c3nnc4ccccn34)cc2)cn1
Population Apoptotic (%) [1]: 90%
Population Fragmented Nuclei (%) [1]: 25%
Population Healthy Nuclei (%) [1]: 66%
Population Hoechst High Intensity Objects (%) [1]: 1%
Population Membrane Permeable-Phenotype (%) [1]: 6%
Population Mitochondria Different-Phenotype (%) [1]: 1%
Population Mitotic Cells (%) [1]: 9%
Population Normal (%) [1]: 98%
Population Pyknosed Nuclei (%) [1]: 8%
Population Tubulin-Different-Phenotype (%) [1]: 3%
Total Cell Count [1]: 251
Population Fragmented Nuclei (%) [2]: 22%
Population Healthy Nuclei (%) [2]: 68%
Population Hoechst High Intensity Objects (%) [2]: 0%
Population Membrane Permeable-Phenotype (%) [2]: 3%
Population Mitochondria Different-Phenotype (%) [2]: 6%
Population Normal (%) [2]: 99%
Population Pyknosed Nuclei (%) [2]: 9%
Population Tubulin-Different-Phenotype (%) [2]: 4%
Total Cell Count [2]: 123
Population Apoptotic (%) [3]: 95%
Population Fragmented Nuclei (%) [3]: 26%
Population Healthy Nuclei (%) [3]: 65%
Population Hoechst High Intensity Objects (%) [3]: 1%
Population Membrane Permeable-Phenotype (%) [3]: 4%
Population Mitochondria Different-Phenotype (%) [3]: 1%
Population Mitotic Cells (%) [3]: 4%
Population Normal (%) [3]: 98%
Population Pyknosed Nuclei (%) [3]: 7%
Population Tubulin-Different-Phenotype (%) [3]: 3%
Total Cell Count [3]: 298
Population Apoptotic (%) [4]: 90%
Population Fragmented Nuclei (%) [4]: 11%
Population Healthy Nuclei (%) [4]: 81%
Population Mitochondria Different-Phenotype (%) [4]: 0%
Population Mitotic Cells (%) [4]: 10%
Total Cell Count [4]: 140
Population Apoptotic (%) [5]: 94%
Population Fragmented Nuclei (%) [5]: 22%
Population Healthy Nuclei (%) [5]: 71%
Population Hoechst High Intensity Objects (%) [5]: 0%
Population Membrane Permeable-Phenotype (%) [5]: 4%
Population Mitochondria Different-Phenotype (%) [5]: 2%
Population Mitotic Cells (%) [5]: 5%
Population Normal (%) [5]: 99%
Population Pyknosed Nuclei (%) [5]: 5%
Population Tubulin-Different-Phenotype (%) [5]: 1%
Total Cell Count [5]: 315
Population Apoptotic (%) [6]: 100%
Population Fragmented Nuclei (%) [6]: 17%
Population Healthy Nuclei (%) [6]: 74%
Population Membrane Permeable-Phenotype (%) [6]: 7%
Population Mitochondria Different-Phenotype (%) [6]: 7%
Population Mitotic Cells (%) [6]: 0%
Population Normal (%) [6]: 100%
Population Pyknosed Nuclei (%) [6]: 8%
Population Tubulin-Different-Phenotype (%) [6]: 4%
Total Cell Count [6]: 131
Population Apoptotic (%) [7]: 86%
Population Fragmented Nuclei (%) [7]: 22%
Population Healthy Nuclei (%) [7]: 66%
Population Hoechst High Intensity Objects (%) [7]: 2%
Population Membrane Permeable-Phenotype (%) [7]: 4%
Population Mitochondria Different-Phenotype (%) [7]: 1%
Population Mitotic Cells (%) [7]: 13%
Population Normal (%) [7]: 97%
Population Pyknosed Nuclei (%) [7]: 11%
Population Tubulin-Different-Phenotype (%) [7]: 2%
Total Cell Count [7]: 333
Population Apoptotic (%) [8]: 87%
Population Fragmented Nuclei (%) [8]: 10%
Population Healthy Nuclei (%) [8]: 85%
Population Hoechst High Intensity Objects (%) [8]: 1%
Population Membrane Permeable-Phenotype (%) [8]: 7%
Population Mitotic Cells (%) [8]: 12%
Population Normal (%) [8]: 98%
Population Pyknosed Nuclei (%) [8]: 4%
Population Tubulin-Different-Phenotype (%) [8]: 3%
Total Cell Count [8]: 180
Population Apoptotic (%) [9]: 87%
Population Fragmented Nuclei (%) [9]: 16%
Population Healthy Nuclei (%) [9]: 75%
Population Hoechst High Intensity Objects (%) [9]: 2%
Population Membrane Permeable-Phenotype (%) [9]: 4%
Population Mitochondria Different-Phenotype (%) [9]: 2%
Population Mitotic Cells (%) [9]: 12%
Population Normal (%) [9]: 97%
Population Pyknosed Nuclei (%) [9]: 7%
Population Tubulin-Different-Phenotype (%) [9]: 1%
Total Cell Count [9]: 426
Population Apoptotic (%) [10]: 93%
Population Fragmented Nuclei (%) [10]: 11%
Population Healthy Nuclei (%) [10]: 67%
Population Membrane Permeable-Phenotype (%) [10]: 7%
Population Mitochondria Different-Phenotype (%) [10]: 3%
Population Mitotic Cells (%) [10]: 6%
Population Pyknosed Nuclei (%) [10]: 20%
Population Tubulin-Different-Phenotype (%) [10]: 3%
Total Cell Count [10]: 158
Population Apoptotic (%) [11]: 95%
Population Fragmented Nuclei (%) [11]: 21%
Population Healthy Nuclei (%) [11]: 67%
Population Hoechst High Intensity Objects (%) [11]: 3%
Population Membrane Permeable-Phenotype (%) [11]: 8%
Population Mitochondria Different-Phenotype (%) [11]: 4%
Population Mitotic Cells (%) [11]: 4%
Population Normal (%) [11]: 96%
Population Pyknosed Nuclei (%) [11]: 11%
Population Tubulin-Different-Phenotype (%) [11]: 4%
Total Cell Count [11]: 418
Population Apoptotic (%) [12]: 85%
Population Fragmented Nuclei (%) [12]: 8%
Population Healthy Nuclei (%) [12]: 81%
Population Hoechst High Intensity Objects (%) [12]: 2%
Population Membrane Permeable-Phenotype (%) [12]: 6%
Population Mitochondria Different-Phenotype (%) [12]: 2%
Population Mitotic Cells (%) [12]: 14%
Population Normal (%) [12]: 97%
Population Pyknosed Nuclei (%) [12]: 9%
Population Tubulin-Different-Phenotype (%) [12]: 2%
Total Cell Count [12]: 284
